Data: ChEMBL document CHEMBL5625186, “Synthesis, cytotoxicity, antioxidant activity and molecular modeling of new NSAIDs-EBS derivatives” (Eur J Med Chem, 2023)
The source made the active and inactive calls. The calls are words filed in the database; no cut-off is given here.

Legend:
BGC-823 = assay: Cytotoxicity against human BGC-823 cells measured after 24 to 72 hrs by MTT assay; type: functional, cell-based
In short: (§1)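 Cells were grown in RPMI 1640 with 10% FBS and penicillin/streptomycin at 37 °C, 5% CO2. They were seeded at 1×10^4 cells/well and allowed to attach for 24 h. Compounds at various concentrations were then applied for 24, 48 or 72 h (DMSO below 1.25%). MTT (5.0 mg/mL) was added 3 h before the end, formazan was dissolved in DMSO and OD was read at 570 nm. Doxorubicin served as reference. Data are mean ± SD, n=3.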

SW480 = assay: Cytotoxicity against human SW480 cells measured after 24 to 72 hrs by MTT assay; type: functional, cell-based; in short: as §1
MCF7 = assay: Cytotoxicity against human MCF7 cells measured after 24 to 72 hrs by MTT assay; type: functional, cell-based; in short: as §1
HeLa = assay: Cytotoxicity against human HeLa cells measured after 24 to 72 hrs by MTT assay; type: functional, cell-based; in short: as §1
A549 = assay: Cytotoxicity against human A549 cells measured after 24 to 72 hrs by MTT assay; type: functional, cell-based; in short: as §1
[1] = Antioxidant activity assessed as DPPH radical scavenging activity incubated for 30 mins under dark condition relative to control; type: functional; parameters: concentration or dose not given beside the values
In short: (§2)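 Compounds at a range of concentrations were mixed with DPPH solution and kept 30 min in the dark. Absorbance was read at 517 nm. % activity = [(control A − sample A)/control A] × 100. Vitamin C and ebselen served as positive controls and DMSO as the negative control. Fold is expressed relative to vitamin C (set as 1). Values are mean ± SD of three independent experiments.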

DNA = assay: Induction of bleomycin-dependent DNA (unknown origin) damage assessed as absorbance at 0.1 mg/ml measured after 1 hr; type: nucleic-acid assay
In short: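 The bleomycin-iron/DNA mixture was incubated at 37 °C for 1 h and stopped with 0.1 M EDTA. Colour was developed with 1% TBA plus 25% HCl at 80 °C for 30 min. After ice cooling, DNA damage was read as the increase in absorbance at 532 nm. L-ascorbic acid served as the positive control.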

[2] = Antioxidant activity assessed as glutathione peroxidase-like activity at 41 mM measured over 3 mins; type: functional
In short: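 GPx-like rate measured from GSH/glutathione reductase/NADPH coupling in 50 mM phosphate buffer with 0.1% Triton X-100. The compound was added from a 41 mM solution, and the reaction was started with H2O2 (0.8 mM). A340 was followed for 3 min and expressed as ΔA/min. Values were corrected for the H2O2 + GSH background, and for the compound's own absorbance if coloured. Ebselen (41 mM) served as reference.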

[3] = biological target: T1, Thioredoxin reductase 1, cytoplasmic (Rattus norvegicus, UniProt O89049); assay: Inhibition of rat TrxR1 using DTNB as substrate preincubated for 15 mins followed by substrate addition and measured for 20 mins by colorimetric method
T1 sequence (O89049 whole entry): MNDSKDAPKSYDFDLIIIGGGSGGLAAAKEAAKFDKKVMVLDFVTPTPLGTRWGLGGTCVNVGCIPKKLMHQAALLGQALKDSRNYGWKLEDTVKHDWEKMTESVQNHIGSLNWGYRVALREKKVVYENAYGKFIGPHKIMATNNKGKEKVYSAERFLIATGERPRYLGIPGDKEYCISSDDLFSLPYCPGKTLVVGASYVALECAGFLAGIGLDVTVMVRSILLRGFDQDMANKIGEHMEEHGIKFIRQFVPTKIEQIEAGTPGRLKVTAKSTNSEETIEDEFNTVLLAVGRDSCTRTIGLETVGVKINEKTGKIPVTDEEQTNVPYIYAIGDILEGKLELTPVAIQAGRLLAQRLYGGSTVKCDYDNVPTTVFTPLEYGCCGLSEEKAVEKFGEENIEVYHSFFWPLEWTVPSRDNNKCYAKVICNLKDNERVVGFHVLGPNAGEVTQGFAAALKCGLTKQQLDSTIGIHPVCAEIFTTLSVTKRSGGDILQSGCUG
In short: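 Rat TrxR1 (5 nM) was used in 100 mM potassium phosphate pH 7.0 with 1 mM EDTA, 0.1 mg/ml BSA and 0.2 mM NADPH. […] DTNB was then added and the A412 increase was monitored for 20 min.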

[4] = Potency index, ratio of test compound to vitamin C antioxidant activity assessed as DPPH radical scavenging activity incubated for 30 mins under dark condition; type: functional; in short: as §2

| SMILES | EC50 [3] [µM] | IC50 (BGC-823) [µM] | IC50 (SW480) [µM] | IC50 (MCF7) [µM] | IC50 (HeLa) [µM] | IC50 (A549) [µM] | inhibition [1] [%] | Activity (DNA) | Activity [2] | Ratio [4] |
| --- | --- | --- | --- | --- | --- | --- | --- | --- | --- | --- |
| CC(=O)Oc1ccccc1C(=O)NCCn1[se]c2ccccc2c1=O | 21.4 | 11.4 | 14.2 | 14.5 | 12.7 | 10.6 | 41.4 | 91.4 | Active | 0.4 |
| CC(=O)Oc1ccccc1C(=O)O [ASPIRIN] | – | > 50 | > 50 | > 50 | > 50 | > 50 | – | – | – | – |
| CC(C(=O)NCCn1[se]c2ccccc2c1=O)c1cccc(C(=O)c2ccccc2)c1 (stereo not drawn) | 23.6 | 13.6 | 14.6 | 10.3 | 11.3 | 15.6 | 33.3 | 87.6 | Active | 0.3 |
| O=C1O[C@H]([C@@H](O)CO)C(O)=C1O | – | – | – | – | – | – | 97.2 | 292 | – | – |
| COc1ccc2c(c1)c(CC(=O)NCCn1[se]c3ccccc3c1=O)c(C)n2C(=O)c1ccc(Cl)cc1 | 24.5 | 17.4 | 14.3 | 10.3 | 13.6 | 11.2 | 27.3 | 92.4 | Active | 0.3 |
| COc1ccc2cc(C(C)C(=O)NCCn3[se]c4ccccc4c3=O)ccc2c1 (stereo not drawn) | 28.4 | 13.5 | 15.7 | 16.5 | 8.8 | 14.7 | 28.6 | 123 | Active | 0.3 |
| CC1=C(CC(=O)NCCn2[se]c3ccccc3c2=O)c2cc(F)ccc2/C1=C\c1ccc([S+](C)[O-])cc1 (stereo not drawn) | 27 | 16.6 | 10.4 | 14.4 | 11.3 | 13.3 | 29 | 68.4 | Active | 0.3 |
| O=c1c2ccccc2[se]n1-c1ccccc1 [EBSELEN] | – | > 50 | > 50 | > 50 | > 50 | > 50 | – | – | – | – |
| CC(C)Cc1ccc(C(C)C(=O)O)cc1 (stereo not drawn) [IBUPROFEN] | – | > 50 | > 50 | > 50 | > 50 | > 50 | – | – | – | – |
| COc1ccc2cc([C@H](C)C(=O)O)ccc2c1 [NAPROXEN] | – | > 50 | > 50 | > 50 | > 50 | > 50 | – | – | – | – |
| COc1cccc2c1C(=O)c1c(O)c3c(c(O)c1C2=O)C[C@@](O)(C(=O)CO)C[C@@H]3O[C@H]1C[C@H](N)[C@H](O)[C@H](C)O1 [DOXORUBICIN] | – | 9.8 | 12.4 | 12.8 | 11.5 | 9.4 | – | – | – | – |

Further lines, with some results ahead:

| EC50 [3] [µM] | SMILES | IC50 (BGC-823) [µM] | IC50 (SW480) [µM] | IC50 (MCF7) [µM] | IC50 (HeLa) [µM] | IC50 (A549) [µM] | inhibition [1] [%] | Activity (DNA) | Activity [2] | Ratio [4] |
| --- | --- | --- | --- | --- | --- | --- | --- | --- | --- | --- |
| 10.4 | CC1=C(CC(=O)NCc2ccc(-n3[se]c4ccccc4c3=O)cc2)c2cc(F)ccc2/C1=C\c1ccc([S+](C)[O-])cc1 (stereo not drawn) | 9.5 | 9.8 | 7.4 | 8.4 | 8.3 | 42.9 | 72.4 | – | 0.4 |
| 24.8 | O=C(NCCn1[se]c2ccccc2c1=O)c1ccccc1Nc1cccc(C(F)(F)F)c1 | 11.4 | 9.4 | 12.6 | 15.2 | 12.2 | 41.7 | 77.7 | Active | 0.4 |
| 11.5 | O=C(NCc1ccc(-n2[se]c3ccccc3c2=O)cc1)c1ccccc1Nc1cccc(C(F)(F)F)c1 | 8.4 | 13.7 | 14.2 | 7.5 | 12.7 | 51.5 | 56.1 | – | 0.5 |
| 17.1 | CCC1(CC)OCCc2c1[nH]c1c(CC(=O)NCc3ccc(-n4[se]c5ccccc5c4=O)cc3)cccc21 | 9.8 | 12.3 | 8.8 | 12.6 | 9.8 | 52.1 | 97.4 | – | 0.5 |
| 26.6 | Cc1cccc(Nc2ccccc2C(=O)NCCn2[se]c3ccccc3c2=O)c1C | 6.5 | 7.2 | 5.3 | 8.8 | 5.2 | 37.4 | 72.4 | Active | 0.4 |
| 19.6 | CC(C(=O)NCc1ccc(-n2[se]c3ccccc3c2=O)cc1)c1cccc(C(=O)c2ccccc2)c1 (stereo not drawn) | 11.2 | 12.5 | 8.4 | 9.2 | 13.2 | 31.3 | 85.3 | – | 0.3 |
| 14.3 | Cc1cccc(Nc2ccccc2C(=O)NCc2ccc(-n3[se]c4ccccc4c3=O)cc2)c1C | 3.4 | 4.5 | 4.2 | 3.8 | 3.6 | 54.3 | 72.4 | Active | 0.5 |
